# Assay outcomes as filed in PubChem BioAssay.
# Rows were chosen to be rich in hits. Some 2.8% of all compounds tested hit in one or more screens of this group.
# NPY-Y1 PAM-ag = potentiates or activates human NPY-Y1 receptor; P25929; NPY-Y1 expressing cells, potentiator/agonist activation; activation, % at 3.6 µM; actives 0.37% (n = 220,000); AID 1304; in the data active = activation above about 33%, passing the limit was not always enough;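 note: cells stimulated with NPY at EC10 then isoproterenol at EC100; 0% = low agonist plus stimulus and 100% = saturating agonist plus stimulus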
# NPY Y2 blocker = blocks the human neuropeptide Y Y2 receptor. NPY-Y2 expressing cells, antagonist mode. inhibition, % at 2.7 µM. actives 0.99% (n = 140,000). AID 793; in the data active = inhibition above about 17%;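 note: 0% = vehicle with agonist challenge and 100% = reference antagonist with challenge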
# PGE2 EP2 inh = blocks the human prostaglandin E2 receptor EP2 | P43116 | C6 glioma cells expressing human EP2, cAMP TR-FRET; cells stimulated with saturating PGE2 | inhibition, % at 25 µM | actives 0.52% (n = 260,000) | AID 1422;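 active = percent inhibition above 40 after rounding to a whole number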;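 note: rat C6 glioma host cells with rolipram phosphodiesterase inhibitor present; the protocol text gives 20 µM as final concentration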
# Target sequence (P43116 whole entry, looked up): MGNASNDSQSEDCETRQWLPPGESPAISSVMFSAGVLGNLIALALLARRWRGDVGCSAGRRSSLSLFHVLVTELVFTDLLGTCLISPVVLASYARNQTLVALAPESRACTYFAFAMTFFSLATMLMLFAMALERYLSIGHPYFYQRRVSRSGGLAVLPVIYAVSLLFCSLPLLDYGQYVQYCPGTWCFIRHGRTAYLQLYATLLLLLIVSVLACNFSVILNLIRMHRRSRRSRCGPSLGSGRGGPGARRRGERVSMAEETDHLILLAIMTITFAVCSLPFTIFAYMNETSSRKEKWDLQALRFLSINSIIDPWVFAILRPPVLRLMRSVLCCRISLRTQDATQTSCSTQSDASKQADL
# NPY Y1 blocker = NPY-Y1 (human) receptor antagonism; P25929; HEK293-CNG Y1 cells, membrane potential fluorescence; NPY at EC95, then isoproterenol; inhibition, % at 3.6 µM; actives 1% (n = 200,000); AID 1040;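 active = inhibition above the campaign mean inhibition of all tested compounds plus 3 SD, cut at about 20% in these data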;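 note: 0% = DMSO wells given NPY plus isoproterenol and 100% = isoproterenol alone without NPY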
#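 Material: HEK293 Y1/CNG channel cell line; also added: NPY (25 nM), isoproterenol (1 µM), Ro 20-1724 (25 µM); doses: one concentration, 3.6 µM, in 0.4% DMSO; schedule: compound incubation 1 h at room temperature, readout 45 min post-stimulation; technique: membrane potential fluorescence; measure: fluorescence ratio normalized to % inhibition between controls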
# EP2 mod = EP2 receptor (human) modulation | P43116 | EP2-expressing cells, cAMP HTRF FRET, PGE2 co-stimulation | induction, % at 25 µM | actives 0.83% (n = 260,000) | AID 940;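 active = compounds whose cAMP rise, as percent of the full-agonist control response, exceeds 60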;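 note: rat C6 glioma line stably carrying human EP2 under a CMV promoter; the protocol text gives 20 µM as final concentration; 100% = response of wells given 1 µM PGE2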
# NPY-Y2 PAM-ag = potentiates or activates human NPY-Y2 receptor | P49146 | cells expressing NPY-Y2, potentiator/agonist read-out | activation, % at 3.6 µM | actives 0.45% (n = 220,000); in the data active = activation above about 27%;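 note: cells stimulated with NPY near EC25 plus isoproterenol at EC100; 0% = vehicle plus submaximal agonist and 100% = vehicle plus saturating agonist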
# An asterisk follows results filed as active; nt = no result shown; ! = repeats disagree.
SMILES,NPY-Y1 PAM-ag,NPY Y2 blocker,PGE2 EP2 inh,NPY Y1 blocker,EP2 mod,NPY-Y2 PAM-ag
COc1ccc2c(c1)c(C(=O)O)c(C)n2CC(C)C,-8,4,12,-1,41,4
CN(C)CCCN=Cc1c(O)n(CCc2ccccc2)c(=O)[nH]c1=O,15,0,0,1,12,3
COc1cccc(CN2CCN(C(=O)COc3ccc(Cl)cc3)CC2)c1OC,nt,nt,11,nt,-47,nt
CCCN1CCc2cc(O)cc3c2[C@H]1Cc1ccc(O)c(O)c1-3,nt,nt,77*!,nt,9,nt
COc1ccc(-n2c(/C=C/c3ccccn3)nc3ccccc3c2=O)cc1,nt,nt,12,nt,-1,nt
CCN1CCN(Cc2cc(C(C)(C)C)c(O)c(C(C)(C)C)c2)CC1,68*,3,nt,-6,-11,62*
CN(C)CCN(Cc1ccccc1F)C(=O)Cc1cn2ccsc2n1,nt,nt,5,nt,4,nt
Cc1oc(-c2ccccc2)nc1CN1C(=O)CN=C(c2ccccc2)c2ccccc21,0,13,8,5,47,3
COc1ccc(CN2CCN(C(=O)COc3ccc(C)cc3)CC2)c(OC)c1,nt,nt,9,nt,-108,nt
CN1/C(=C\C=Nc2ccccc2)C(C)(C)c2ccccc21,15,4,21,4,6,9
Nc1c(C(=O)Nc2ccc([As](=O)(O)O)cc2)cnc2nnnn12,nt,nt,52*,nt,29,nt
O=C(O)C[C@@H]1OCC=C2CN3CC[C@]45c6ccccc6N[C@H]4[C@H]1[C@H]2C[C@H]35,nt,nt,51*,nt,1,nt
CCCn1nc(CC(=O)N(C)CCN2CCCCC2)c2ccccc2c1=O,nt,nt,6,nt,-8,nt
Cn1c(O)c(C=NCc2ccco2)c(=O)n(C)c1=O,-6,0,4,2,3,-2
CN(C)CCN(Cc1ccc(F)cc1)C(=O)Cc1nn(C)c(=O)c2ccccc12,nt,nt,4,nt,-26,nt
O=C1NC(=O)C(=Cc2ccc(N3CCOCC3)cc2)C(=O)N1,-6,nt,7,-2,-21,-1
c1ccc(-c2cc(-c3ccccc3)[n+](-c3ccccc3)c(-c3ccccc3)c2)cc1,0,nt,64*,nt,-78,1
O=C1N[C@]2(CN3CCC2CC3)C(=O)N1CN(Cc1ccccc1)c1ccccc1,nt,nt,54*,nt,8,nt
CC1(C)C[C@H]2C=C(C=O)[C@]3(C=O)C[C@]3(C)[C@H]2C1,17,3,88*,3,-34,8
Cc1cc2c(C(C)C)c(O)c(O)c(C=O)c2c(O)c1-c1c(C)cc2c(C(C)C)c(O)c(O)c(C=O)c2c1O,15,-4,47*!,-4,7,18
CC(C)c1ccc(N2C(=O)NC(=O)/C(=C/C=C/c3ccco3)C2=O)cc1,-4,0,59*,-4,-6,17
O=[As](O)(O)c1ccc(Cc2ccc([As](=O)(O)O)cc2)cc1,nt,nt,93*,nt,-37,nt
Cc1ccc(OP(=O)(O)Oc2ccc(C)cc2)cc1,-17,12,7,26*,nt,-13
COC(=O)[C@H]1C[C@@H]1[C@H](NP(=O)(c1ccccc1)c1ccccc1)c1ccccc1,-36,19*,6,40*,15,-13
CCCCCc1nc2c(c(=O)c3ccccc3n2C)c(=O)n1C1CCCCCC1,11,6,121*,6,-14,-8
SMILES,NPY-Y1 PAM-ag,NPY Y2 blocker,PGE2 EP2 inh,NPY Y1 blocker,EP2 mod,NPY-Y2 PAM-ag
Cc1cccc(NP(=O)(Oc2ccccc2F)Oc2ccccc2F)c1C,5,12,7,14,65*,-2
Cn1c(=O)c2[nH]cnc2n(C)c1=O.[CH2-][C@H](Cc1cccc2cc(C(=O)O)c(=O)oc12)OC.[Hg].[OH-],nt,nt,59*,nt,29,nt
Cn1c(O)c(C=Nc2ccccc2Sc2ccccc2)c(=O)n(C)c1=O,13,2,6,-3,61*,4
N[C@@H](Cc1cc(Br)c(O)c(Br)c1)C(=O)O,10,-1,15,0,10,11
CN(C)CCN(C(=O)Cc1csc(-c2ccccc2F)n1)C1CCCCC1,nt,nt,6,nt,-74,nt
c1ccc2c([C@@H]3CCN(CCN4CCOCC4)C3)c[nH]c2c1,nt,nt,53*,nt,13,nt
Nc1nc2c(c(=S)[nH]1)[n]([Hg][c]1cc([N+](=O)[O-])ccc1O)c[n+]2[C@H]1O[C@H](CO)[C@@H](O)[C@@H]1O,nt,nt,60*,nt,12,nt
Cc1ccc(C=C2C(=O)NC(=S)NC2=O)o1,nt,nt,114*,nt,-106,nt
Cc1oc2c(c1CC(=O)N(CCN(C)C)Cc1ccc(F)cc1)C(=O)CC(C)(C)C2,nt,nt,11,nt,-60,nt
O=P(O)(OP(=O)(O)c1ccccc1)c1ccccc1 (tested in a mixture with another compound),nt,nt,49*,nt,33,nt
Cc1ccc(N2C(=O)NC(=O)/C(=C/C=C/c3ccco3)C2=O)cc1,-8,0,114*,8,-11,-2
O=C(O)c1cc(N=Nc2ccc([As](=O)(O)O)cc2)ccc1O,nt,nt,43*,nt,33,nt
C=CCc1cc(CN2C3CCC2CC(O)(c2nccn2C)C3)cc(OC)c1OC (centres undefined),nt,nt,9,nt,-41,nt
CSc1ncc(CN2C3CCC2CC(O)(c2ccccc2F)C3)cn1 (centres undefined),nt,nt,4,nt,-79,nt
C[C@]12CC[C@H](O[C@@H]3O[C@H](CO)[C@@H](O)[C@H](O)[C@H]3O)C[C@@H]1CC[C@@H]1[C@@H]2CC[C@]2(C)[C@@H](C3=CCOC3=O)CC[C@@]12O,nt,nt,53*,nt,-2,nt
C[C@@H]1CC[C@@]2(OC1)OC1C(O)C3C4CC[C@H]5C[C@H](O[C@@H]6O[C@H](CO)[C@H](O[C@@H]7O[C@H](CO)[C@@H](O)[C@H](O[C@@H]8OC[C@@H](O)[C@H](O)[C@H]8O)[C@H]7O[C@@H]7O[C@H](CO)[C@H](O)[C@H](O[C@@H]8O[C@H](CO)[C@@H](O)[C@H](O)[C@H]8O)[C@H]7O)[C@H](O)[C@H]6O)[C@H](O)C[C@]5(C)C4CC[C@]3(C)C1[C@@H]2C (some centres undefined),nt,nt,116*,nt,-38,nt
CC(C)(C)NCC(O)c1cc(Cl)c(N)c(Cl)c1 (centres undefined),97*,1,15,-11,41,88*
Cn1ccnc1C1(O)CC2CCC(C1)N2CC(=O)Nc1ccc(N2CCCCC2)cc1 (centres undefined),nt,nt,nt,nt,-42,nt
O=c1c2cc(Br)ccc2[nH]c(=S)n1-c1ccccc1,-7,nt,8,-4,1,0
C[N+]1([O-])[C@@H]2CC(OC(=O)[C@@H](CO)c3ccccc3)C[C@H]1[C@H]1O[C@H]12 (some centres undefined),nt,nt,49*,nt,29,nt
Cc1cc(C)c2[nH]c(=O)c(CN(CCCO)C3(c4nnnn4C4CCCCC4)CCCCC3)cc2c1,nt,nt,12,nt,20,nt
O=C1NC(=O)N(c2ccc3c(c2)OCO3)C(=O)/C1=C/c1cccs1,6,nt,92*,3,-84,-4
CCCN1CCC[C@@H]2Cc3nc(N)ncc3C[C@H]21,nt,nt,15,nt,66*,nt
CC1=CC(=O)c2c(O)cccc2C1=O,nt,nt,79*,nt,-34,nt
COc1ccc(/C=C2\C(=O)C3CCN2CC3)cc1OC,nt,nt,14,nt,-21,nt
